Results gathered from unrelated publications.
Protocols differ between the studies behind these lines.
MEP1A: Meprin A subunit alpha (MEP1A, Homo sapiens, UniProt Q16819)
ARAF: Serine/threonine-protein kinase A-Raf (ARAF, Homo sapiens, UniProt P10398)
KDM1A: Lysine-specific histone demethylase 1A (KDM1A, Homo sapiens, UniProt O60341)
PPO3: PPO3 (Agaricus bisporus, UniProt C7FF04)
PFF0160c: Dihydroorotate dehydrogenase (quinone), mitochondrial (PFF0160c, Plasmodium falciparum, UniProt Q08210)
AURKB: Aurora kinase B (AURKB, Homo sapiens, UniProt Q96GD4)
PDE5A: cGMP-specific 3',5'-cyclic phosphodiesterase (PDE5A, Homo sapiens, UniProt O76074)

SMILES	target	assay	setting	IC50 [µM]
O=C(CCN(Cc1ccncc1)Cc1ccc(Cl)c(O)c1F)NO	MEP1A	enzyme activity, inhibitor		0.646
O=C(Nc1ccn(Cc2ccc(O)cc2C(F)(F)F)n1)c1c(F)cccc1F	Transient receptor potential cation channel subfamily A member 1 (TRPA1, Homo sapiens, UniProt O75762)	ion current, inhibitor		> 10
O=C1Nc2ccc(I)cc2/C1=C/c1cc(Br)c(O)c(Br)c1	ARAF	enzyme activity, inhibitor, radiometric		0.0154
C#CCSc1nc(Sc2nnnn2-c2cccnc2)c2nnn(Cc3ccccc3Cl)c2n1	KDM1A	enzyme activity, inhibitor, fluorescence		0.127
CCCCc1ccc(-c2ccc(-c3cc(C(=O)O)c4ccc(OC)cc4n3)o2)cc1	Eukaryotic initiation factor 4A-I (EIF4A1, Homo sapiens, UniProt P60842)	ATPase activity, inhibitor, absorbance		> 150
Cc1ccc(C(C)C)cc1NC(=O)COC(=O)c1cccc(O)c1	PPO3	enzyme activity, inhibitor		11
O=C(CCN(Cc1ccc2c(c1)OCO2)Cc1ccc(Cl)c(O)c1F)NO	MEP1A	enzyme activity, inhibitor		0.159
CCCSc1nc(Sc2nnnn2C)c2nnn(CCc3cccs3)c2n1	KDM1A	enzyme activity, inhibitor, fluorescence		0.339
Cc1cc(Nc2ccc(Cl)cc2)n2nc(CN)nc2n1	PFF0160c	enzyme activity, inhibitor		> 10
CC(C)(C)n1nc(-c2cnc3cc(OC4CC4)ccc3c2)c(C(N)=O)c1N	AURKB	cell-free assay, inhibitor		> 10
Cc1cc(Nc2ccc(S(F)(F)(F)(F)F)cc2)n2nc(CC(C)C)nc2n1	PFF0160c	enzyme activity, inhibitor		> 10
CCN1C(=O)[C@H]2Cc3c([nH]c4ccccc34)[C@@H](c3cccnc3)N2C1=O	PDE5A	enzyme activity, inhibitor, FP		0.14
Cc1ccc(C(C)C)cc1NC(=O)COC(=O)/C=C/c1ccc(Cl)cc1	PPO3	enzyme activity, inhibitor		16.7
N[C@@]1(C(=O)O)CC[C@]12CC[C@H]2C(=O)O	Glutamate racemase (Helicobacter pylori J99, UniProt Q9ZLT0)	enzyme activity, inhibitor		18000
Cc1cc(Nc2cccc(Cl)c2)n2nc(OCCN)nc2n1	PFF0160c	enzyme activity, inhibitor		> 10
O=C(NC1CC2(C1)CN(C(=O)c1cc3ccccc3c(=O)[nH]1)C2)c1c[nH]nn1	Poly [ADP-ribose] polymerase 1 (PARP1, Homo sapiens, UniProt P09874)	enzyme activity, inhibitor		1.28
COc1ccc(C2=NN(C3CCCCCC3)C(=O)[C@@H]3CC=CC[C@H]23)cc1-c1ccc(C(N)=O)cc1 (relative stereo)	PDE5A	enzyme activity, inhibitor		> 10
Cc1ccc(NC(=O)c2ccc(C)c(C(F)(F)F)c2)cc1C#Cc1nn(C2CCC(O)CC2)c2ncnc(N)c12 (stereo not drawn)	Cytoplasmic tyrosine-protein kinase BMX (BMX, Homo sapiens, UniProt P51813)	enzyme activity, inhibitor, radiometric		0.021
Cc1ccc(N=Nc2c(N)nc(N)nc2Cl)cc1	PPO3	enzyme activity, inhibitor, absorbance		42
Cc1cc(Nc2ccc(Cl)cc2)n2nc(OCCN)nc2n1	PFF0160c	enzyme activity, inhibitor		> 10
CN(CCCCNC(=O)c1cc2ccccc2[nH]1)[C@@H]1Cc2cccc3[nH]c(=O)n(c23)C1	5-hydroxytryptamine receptor 2A (HTR2A, Homo sapiens, UniProt P28223)	ligand displacement, radioligand		1.94

SMILES	target	assay	setting	IC50 [µM]
Cc1cc(Nc2ccc3c(c2)CCCC3)n2ccnc2n1	PFF0160c	enzyme activity, inhibitor		0.1
Cc1cc(Nc2ccc(Cl)cc2)n2nc(CN(C)C)nc2n1	PFF0160c	enzyme activity, inhibitor		> 10
COC(=O)[C@H]1Cc2c([nH]c3ccccc23)[C@@H](c2ccc(OC)c(OC)c2)N1C(=O)CCl	PDE5A	enzyme activity, inhibitor, FP		> 10
Nc1nc(N)c(N=Nc2ccc([N+](=O)[O-])cc2)c(Cl)n1	PPO3	enzyme activity, inhibitor, absorbance		37.2
Cc1ccc(C(C)C)cc1NC(=O)COC(=O)/C=C/c1ccccc1	PPO3	enzyme activity, inhibitor		0.78
CCOCc1nc(O)c(-c2nnc(Cc3ccc(Cl)cn3)o2)c(O)c1-c1c(OC)cccc1OC	Cannabinoid receptor 1 (CNR1, Homo sapiens, UniProt P21554)	ligand displacement, radioligand		> 30
O=C(Nc1c[nH]nc1-c1nc2cc(CN3CCOCC3)ccc2[nH]1)NC1CC1	AURKB	enzyme activity, inhibitor, mobility shift		0.0023
CC(C)(C)N1C(=O)[C@@H]2Cc3c([nH]c4ccccc34)[C@@H](c3cccnc3)N2C1=O	PDE5A	enzyme activity, inhibitor, FP		0.18
CCC(=O)CCCCC[C@@H]1NC(=O)[C@H](C)N(C)C(=O)C[C@H](CC(C)C)NC(=O)[C@H](Cc2c[nH]c3ccccc23)NC1=O	Histone deacetylase 2 (HDAC2, Homo sapiens, UniProt Q92769)	enzyme activity, inhibitor		0.04
N#CC(C(=O)c1ccc(Cl)cc1Cl)=C1NC(=O)c2ccc(OCc3ccc4c(c3)OCO4)cc2N1	Cytoplasmic dynein 1 heavy chain 1 (DYNC1H1, Homo sapiens, UniProt Q14204)	ATPase activity, inhibitor		130
COc1ccc(Nc2nc(N)c(C(=O)c3ccc(OC)c(OC)c3)s2)cc1	Sphingosine kinase 1 (SPHK1, Homo sapiens, UniProt Q9NYA1)	enzyme activity, inhibitor		~3
Nc1cc(Nc2ccc(C(F)(F)F)cc2)n2ncnc2n1	PFF0160c	enzyme activity, inhibitor		31
O=C1[C@H]2Cc3c([nH]c4ccccc34)[C@@H](c3cccnc3)N2C(=O)N1c1ccc(Cl)cc1	PDE5A	enzyme activity, inhibitor, FP		4.99
CNCCc1nc2nc(C)cc(Nc3cccc(Cl)c3)n2n1	PFF0160c	enzyme activity, inhibitor		> 10
COc1cc2c(cc1OC)-c1c/c(=N\c3c(C)cc(C)cc3C)n(C)c(=O)n1CC2	PDE5A	enzyme activity, inhibitor, FP		3.4
Nc1nc(N)c(N=Nc2ccc([N+](=O)[O-])cc2)c(N)n1	PPO3	enzyme activity, inhibitor, absorbance		40.6
Cc1cc(Nc2ccc(Cl)cc2)n2[nH]c(=O)nc2n1	PFF0160c	enzyme activity, inhibitor		> 10
CCN1C(=O)[C@H]2Cc3c([nH]c4ccccc34)[C@@H](c3ccc(OC)c(OC)c3)N2C1=O	PDE5A	enzyme activity, inhibitor, FP		5.11
Cc1cc(Nc2ccc(C(F)(F)F)cc2)n2nc(OCCN)nc2n1	PFF0160c	enzyme activity, inhibitor		> 10
CC[C@@H](C(=O)Nc1ccc(C(N)=O)c(F)c1)n1cc(OC)c(-c2cc(Cl)ccc2-n2cc(C(F)(F)F)nn2)cc1=O	Vitamin K-dependent protein C (PROC, Homo sapiens, UniProt P04070)	enzyme activity, inhibitor		> 10
C[S+]([O-])c1ccc(-c2nc(-c3ccncc3)c(-c3ccc(F)cc3)[nH]2)cc1 (stereo not drawn)	ARAF	enzyme activity, inhibitor	lysate	> 10
